Source: ChEMBL document CHEMBL1141659, “Synthesis, properties, and perspectives of gem-diphosphono substituted-thiazoles” (2008)

Legend:
Mus musculus [1] = test: Antiinflammatory activity in delayed type hypersensitivity mouse model assessed as inhibition of granuloma wet weight at 100 mg/kg, sc
Mus musculus [2] = test: Antiinflammatory activity in delayed type hypersensitivity mouse model assessed as inhibition of granuloma dry weight at 100 mg/kg, sc
Rattus norvegicus = test: Antiresorptive activity in thyroidparathyroidectomized sc dosed rat assessed as inhibition of 1,25-dihydroxyvitamin D3-induced hypercalcemia; assay type: functional
In short: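 In vivo bone resorption was driven by 1,25-dihydroxyvitamin D3, which induced hypercalcemia in thyroparathyroidectomized (TPTX) rats. ED50 values for inhibition of resorption were determined following an earlier published method.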

Compound `N#CC(c1nc2ccccc2s1)C(c1ccccc1[N+](=O)[O-])C(P(=O)(O)O)P(=O)(O)O` (stereo not drawn) has an inhibition in vivo at 100 mg/kg (Mus musculus [1]) of 48%, an inhibition in vivo at 100 mg/kg (Mus musculus [2]) of 51% and an ED50 (Rattus norvegicus) of 0.105 mg/kg.

In the case of `O=C1NC(=S)SC1C(c1ccccc1Cl)C(P(=O)(O)O)P(=O)(O)O` (stereo not drawn), the inhibition in vivo at 100 mg/kg (Mus musculus [1]) is reported as 38%, the inhibition in vivo at 100 mg/kg (Mus musculus [2]) is reported as 44% and the ED50 (Rattus norvegicus) is reported as 0.08 mg/kg.

Compound `O=[N+]([O-])c1ccc(/C=C(\c2nc3ccccc3s2)C(P(=O)(O)O)P(=O)(O)O)cc1` has an inhibition in vivo at 100 mg/kg (Mus musculus [1]) of 8%, an inhibition in vivo at 100 mg/kg (Mus musculus [2]) of 10% and an ED50 (Rattus norvegicus) of 0.115 mg/kg.

Compound `O=[N+]([O-])c1ccccc1/C=C(\c1nc2ccccc2s1)C(P(=O)(O)O)P(=O)(O)O` has an inhibition in vivo at 100 mg/kg (Mus musculus [1]) of 8%, an inhibition in vivo at 100 mg/kg (Mus musculus [2]) of 11% and an ED50 (Rattus norvegicus) of 0.135 mg/kg.

`O=C1NC(=S)SC1C(c1ccccc1)C(P(=O)(O)O)P(=O)(O)O` (stereo not drawn) showed an inhibition in vivo at 100 mg/kg (Mus musculus [1]) of 46%, an inhibition in vivo at 100 mg/kg (Mus musculus [2]) of 39% and an ED50 (Rattus norvegicus) of 0.077 mg/kg.

`O=C1NC(=S)SC1C(c1ccc([N+](=O)[O-])cc1)C(P(=O)(O)O)P(=O)(O)O` (stereo not drawn) showed an inhibition in vivo at 100 mg/kg (Mus musculus [1]) of 43%, an inhibition in vivo at 100 mg/kg (Mus musculus [2]) of 46% and an ED50 (Rattus norvegicus) of 0.085 mg/kg.

With `N#CC(c1nc2ccccc2s1)C(c1ccccc1Cl)C(P(=O)(O)O)P(=O)(O)O` (stereo not drawn) the inhibition in vivo at 100 mg/kg (Mus musculus [1]) was 50%, the inhibition in vivo at 100 mg/kg (Mus musculus [2]) was 41% and the ED50 (Rattus norvegicus) was 0.09 mg/kg.

`CN(C)c1ccc(C(C(C#N)c2nc3ccccc3s2)C(P(=O)(O)O)P(=O)(O)O)cc1` (stereo not drawn) gave an inhibition in vivo at 100 mg/kg (Mus musculus [1]) of 53%, an inhibition in vivo at 100 mg/kg (Mus musculus [2]) of 58% and an ED50 (Rattus norvegicus) of 0.08 mg/kg.

With `Cc1ccc(C(C(C#N)c2nc3ccccc3s2)C(P(=O)(O)O)P(=O)(O)O)cc1` (stereo not drawn) the inhibition in vivo at 100 mg/kg (Mus musculus [1]) was 36%, the inhibition in vivo at 100 mg/kg (Mus musculus [2]) was 38% and the ED50 (Rattus norvegicus) was 0.11 mg/kg.

Work on `O=P(O)(O)C(O)(Cc1cccnc1)P(=O)(O)O` [RISEDRONIC ACID] yielded an inhibition in vivo at 100 mg/kg (Mus musculus [1]) of 48% and an inhibition in vivo at 100 mg/kg (Mus musculus [2]) of 44%.

With `O=C1NC(=S)SC1C(c1ccccc1O)C(P(=O)(O)O)P(=O)(O)O` (stereo not drawn) the inhibition in vivo at 100 mg/kg (Mus musculus [1]) was 54%, the inhibition in vivo at 100 mg/kg (Mus musculus [2]) was 51% and the ED50 (Rattus norvegicus) was 0.078 mg/kg.

Compound `Cc1ccc(/C=C(\c2nc3ccccc3s2)C(P(=O)(O)O)P(=O)(O)O)cc1` has an inhibition in vivo at 100 mg/kg (Mus musculus [1]) of 6%, an inhibition in vivo at 100 mg/kg (Mus musculus [2]) of 13% and an ED50 (Rattus norvegicus) of 0.125 mg/kg.

`CN(C)c1ccc(C(C2SC(=S)NC2=O)C(P(=O)(O)O)P(=O)(O)O)cc1` (stereo not drawn) was tested, and the inhibition in vivo at 100 mg/kg (Mus musculus [1]) was 52%, the inhibition in vivo at 100 mg/kg (Mus musculus [2]) was 55% and the ED50 (Rattus norvegicus) was 0.07 mg/kg.

Work on `CN(C)c1ccc(/C=C(\c2nc3ccccc3s2)C(P(=O)(O)O)P(=O)(O)O)cc1` yielded an inhibition in vivo at 100 mg/kg (Mus musculus [1]) of 14%, an inhibition in vivo at 100 mg/kg (Mus musculus [2]) of 19% and an ED50 (Rattus norvegicus) of 0.11 mg/kg.

`O=P(O)(O)C(/C(=C/c1ccc(Cl)cc1)c1nc2ccccc2s1)P(=O)(O)O` gave an ED50 (Rattus norvegicus) of 0.118 mg/kg.

In the case of `NCCC(O)(P(=O)(O)O)P(=O)(O)O` [PAMIDRONIC ACID], the ED50 (Rattus norvegicus) is reported as 0.085 mg/kg.

`O=P(O)(O)C(/C(=C/c1ccccc1Cl)c1nc2ccccc2s1)P(=O)(O)O` showed an ED50 (Rattus norvegicus) of 0.105 mg/kg.

Compound `N#CC(c1nc2ccccc2s1)C(c1ccc([N+](=O)[O-])cc1)C(P(=O)(O)O)P(=O)(O)O` (stereo not drawn) has an inhibition in vivo at 100 mg/kg (Mus musculus [1]) of 50%, an inhibition in vivo at 100 mg/kg (Mus musculus [2]) of 38% and an ED50 (Rattus norvegicus) of 0.095 mg/kg.

For `O=C1NC(=S)SC1C(c1ccccc1[N+](=O)[O-])C(P(=O)(O)O)P(=O)(O)O` (stereo not drawn), the inhibition in vivo at 100 mg/kg (Mus musculus [1]) was 42%, the inhibition in vivo at 100 mg/kg (Mus musculus [2]) was 46% and the ED50 (Rattus norvegicus) was 0.088 mg/kg.

For `N#CC(c1nc2ccccc2s1)C(c1ccc(Cl)cc1)C(P(=O)(O)O)P(=O)(O)O` (stereo not drawn), the inhibition in vivo at 100 mg/kg (Mus musculus [1]) was 52%, the inhibition in vivo at 100 mg/kg (Mus musculus [2]) was 53% and the ED50 (Rattus norvegicus) was 0.09 mg/kg.
